According to PMC12152739 (Chemical Science, 2025):
In brackets after ≈: the same amount, converted by molar mass. Like-named read-outs stand apart in the source and are kept apart here.

Tests used:
NDM-1 [1] = target: T1, NDM-1 (Klebsiella pneumoniae, UniProt C7C422); test: Steady-state hydrolysis kinetics and UV difference spectra with purified NDM-1; assay type: biochemical; settings: for hydrolysis monitored by UV difference spectroscopy: NDM-1, 200 : 1 S : E ratio, 220 nm to 300 nm; for K M: substrate hydrolysis by NDM-1, 30 °C, 10 mM HEPES, 200 mM NaCl pH 7.5, 20 μM ZnSO4
IMP-1 [2] = target: T2, IMP-1 (Serratia marcescens, UniProt P52699); test: Steady-state hydrolysis kinetics and UV difference spectra with purified IMP-1; assay type: biochemical; settings: for hydrolysis monitored by UV difference spectroscopy: IMP-1, 200 : 1 S : E ratio, 220 nm to 300 nm
NDM-5 [3] = target: T3, NDM-5 (Klebsiella pneumoniae, UniProt C7C422, M154L/V88L); settings: CAZ hydrolysis by NDM-5; cited from earlier work
VIM-2 [4] = target: T4, VIM-2 (Escherichia coli, UniProt Q5U7L7); settings: CAZ hydrolysis by VIM-2, cited from earlier work
IMP-1 [5] = target: T2, IMP-1; settings: CAZ hydrolysis by IMP-1; cited from earlier work
VIM-2 [6] = target: T4, VIM-2; test: Steady-state hydrolysis kinetics and UV difference spectra with purified VIM-2; settings: for hydrolysis monitored by UV difference spectroscopy: VIM-2, 200 : 1 S : E ratio, 220 nm to 300 nm
NDM-5 [7] = target: T3, NDM-5; test: Steady-state hydrolysis kinetics with purified NDM-5; assay type: biochemical; settings: FDC hydrolysis by NDM-5, 30 °C, pH 7.5
Procedure, shortened: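 Purified enzyme in 10 mM HEPES, 200 mM NaCl pH 7.5 with 20 μM ZnSO4, at 30 °C. Initial velocities of substrate hydrolysis followed at 259 nm, Δε259 = −9430 M−1 cm−1, 0.1 cm path cuvette. kcat and KM derived from these initial-rate measurements.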

NDM-1 [8] = target: T1, NDM-1; test: Inhibition of nitrocefin hydrolysis by NDM-1; assay type: biochemical; settings: 2 nM NDM-1, 5 min preincubation at 30 °C, 50 μM nitrocefin
Procedure, shortened: (§1)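 Recombinant MBL lacking its signal peptide, made in E. coli BL21(DE3) as His-tagged protein, Ni-affinity purified and TEV-cleaved (>95% pure). 2 nM enzyme preincubated 5 min at 30 °C with varied test compound, or its NDM-1 hydrolysis product, or none. Buffer: 10 mM HEPES, 200 mM NaCl pH 7.5, 20 μM ZnSO4. Nitrocefin 50 μM final; initial rates at 495 nm over 300 s. IC50 curves fitted; triplicate.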

VIM-2 [9] = target: T4, VIM-2; test: Inhibition of nitrocefin hydrolysis by VIM-2; assay type: biochemical; settings: 2 nM VIM-2, 5 min preincubation at 30 °C, 50 μM nitrocefin
Procedure, shortened: as §1

IMP-1 [10] = target: T2, IMP-1; test: Inhibition of nitrocefin hydrolysis by IMP-1; assay type: biochemical; settings: 2 nM IMP-1, 5 min preincubation at 30 °C, 50 μM nitrocefin
Procedure, shortened: as §1

[11] = system: E. coli DH10B cells harboring the pMBLe blaNDM-1 plasmid; test: Broth microdilution MIC in ID-CAMHB, E. coli producing NDM-1; assay type: cell-based
Procedure, shortened: (§2)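 Broth microdilution per CLSI in iron-depleted cation-adjusted Mueller–Hinton broth. DH10B carries the MBL gene on pMBLe with its native signal peptide under an IPTG-inducible promoter; inoculum in broth with 0–200 μM IPTG, final 5 × 10^5 CFU mL−1. Incubation 37 °C, 18 h; mode of three independent experiments. Enzyme levels by anti-strep-tag II immunoblot of drug-free growth wells, DnaK loading control.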

[12] = system: E. coli DH10B cells harboring the pMBLe blaIMP-1 plasmid; test: Broth microdilution MIC in ID-CAMHB, E. coli producing IMP-1; assay type: cell-based; settings: Escherichia coli, higher levels of IMP-1 (IPTG-induced)
Procedure, shortened: as §2

E. coli (blaNDM-5) = settings: clinical E. coli before ten-fold increase in blaNDM-5 copy number; cited from earlier work

Compound: CC(C)(O/N=C(\C(=O)N[C@@H]1C(=O)N2C(C(=O)[O-])=C(C[n+]3ccccc3)CS[C@H]12)c1csc(N)n1)C(=O)O [CAZ, ceftazidime]
- hydrolysis monitored by UV difference spectroscopy (NDM-1 [1]): can turnover
- K M (NDM-1 [1]): 45 ± 12 µM
- hydrolysis monitored by UV difference spectroscopy (IMP-1 [2]): can turnover
- K M (NDM-5 [3]): 86 ± 11 µM
- k cat (NDM-5 [3]): 15 s⁻¹
- k cat /K M (NDM-5 [3]): 180000 M⁻¹ s⁻¹
- k cat /K M (VIM-2 [4]): 50000 M⁻¹ s⁻¹
- K M (VIM-2 [4]; standard deviations <10%): 72 µM
- k cat (VIM-2 [4]; standard deviations <10%): 3.6 s⁻¹
- K M (IMP-1 [5]): 44 ± 3 µM
- k cat (IMP-1 [5]): 8 ± 1 s⁻¹
- k cat /K M (IMP-1 [5]): 180000 M⁻¹ s⁻¹
- hydrolysis monitored by UV difference spectroscopy (VIM-2 [6]): can turnover

Compound: CC(C)(O/N=C(\C(=O)N[C@@H]1C(=O)N2C(C(=O)[O-])=C(C[N+]3(CCNC(=O)c4ccc(O)c(O)c4Cl)CCCC3)CS[C@H]12)c1csc(N)n1)C(=O)O [FDC, cefiderocol]
- hydrolysis monitored by UV difference spectroscopy (NDM-1 [1]): efficiently hydrolyzes
- K M (NDM-1 [1]): 443 ± 59 µM
- K M (NDM-5 [7]): 405 ± 40 µM
- k cat (NDM-5 [7]): 75 ± 3 s⁻¹
- K M (IMP-1 [2]; FDC hydrolysis by IMP-1, 30 °C, pH 7.5): 300 ± 120 µM
- hydrolysis monitored by UV difference spectroscopy (IMP-1 [2]): negligible activity
- inhibition of nitrocefin hydrolysis activity (NDM-1 [8]): largely unperturbed
- inhibition of nitrocefin hydrolysis activity (VIM-2 [9]): inhibited
- inhibition of nitrocefin hydrolysis activity (IMP-1 [10]): inhibited
- increase in MIC values ([11]; E. coli laboratory strain, NDM-1 overproduction vs basal level): 16 fold
- MIC ([11]; Escherichia coli, ID-CAMHB, higher levels of NDM-1 (IPTG-induced)): 0.5 µg/mL (≈ 0.665 µM)
- MIC [12]: 0.06 µg/mL (≈ 0.0798 µM)
- MIC (E. coli (blaNDM-5)): 2 µg/mL (≈ 2.66 µM)
- K M (VIM-2 [6]; FDC hydrolysis by VIM-2, 30 °C, pH 7.5): 250 ± 80 µM
- hydrolysis monitored by UV difference spectroscopy (VIM-2 [6]): negligible activity
